Drawing on ChEMBL document CHEMBL1126989, “Synthesis and cytotoxicity of 1,6,7,8-substituted 2-(4'-substituted phenyl)-4-quinolones and related compounds: identification as antimitotic agents interacting with tubulin” (J Med Chem, 1993), this text covers EC50 and IC50 for 23 compounds.

One experiment deals with KB. The experiment can be described thus: Cytotoxicity in vitro expressed as 50% reduction in cell number after a 3-day incubation, in human epidermoid carcinoma KB cell line. The format is functional, cell-based. To be noted: 72 h. In short, it runs like this:
(§1)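 Cell lines adapted to antibiotic-free RPMI-1640 with 10% fetal calf serum; ca. 1×10^5 cells per well, overnight stabilization, then serial dilutions added, quadruplicate per concentration; medium-only controls. After 3-4 days, MTT added and incubated overnight; formazan dissolved in DMSO, absorbance at 570 nm. EC50 calculated from two data points bracketing 50% growth inhibition. Actinomycin as positive control.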

The next experiment concerns L1210 (1565). Description: Cytotoxicity in vitro expressed as 50% reduction in cell number after a 3-day incubation, in murine leukemia L-1210 cell line. The format is functional, cell-based. To be noted: Mus musculus, 72 h. In short, it runs like this: as §1
In a further experiment the test system is HCT-8. Description: Cytotoxicity in vitro expressed as 50% reduction in cell number after a 3-day incubation, in human ileocecal carcinoma HCT-8 cell line. The format is functional, cell-based. To be noted: HCT-8, 72 h. The method, boiled down:
as §1

In another experiment the test system is P388. The experiment can be described thus: Cytotoxicity in vitro expressed as 50% reduction in cell number after a 3-day incubation, in murine leukemia P-388 cell line. The format is functional, cell-based. To be noted: Mus musculus, P388, 72 h. In short, it runs like this:
as §1

In another experiment the test system is A549. The experiment can be described thus: Cytotoxicity in vitro expressed as 50% reduction in cell number after a 3-day incubation, in human lung carcinoma A-549 cell line. The format is functional, cell-based. To be noted: A549, 72 h. The method, boiled down: as §1
The next experiment has as its target Tubulin beta chain (Bos taurus, UniProt Q6B856). The experiment can be described thus: (§2) Inhibition of tubulin polymerization. The format is functional. In short, it runs like this: (§3)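 Bovine brain tubulin 1.0 mg/mL (10 μM) with 1.0 M repurified monosodium glutamate, 1.0 mM MgCl2, 4% DMSO and drug; preincubated 15 min at 37 °C, chilled, GTP added; turbidity at 350 nm after jump from 0 to 37 °C, followed 20 min.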

The subject of a further experiment is RPMI-7951. Description: Cytotoxicity in vitro expressed as 50% reduction in cell number after a 3-day incubation, in human melanoma RPMI-7951 cell line. The format is functional, cell-based. To be noted: RPMI-7951, 72 h. The method, boiled down: as §1
Another experiment deals with Tubulin. The experiment is described as §2. The format is functional. In short, it runs like this:
as §3

≈ marks a conversion by molar mass, not a printed value.

Tubulin beta chain, sequence (Q6B856 whole entry): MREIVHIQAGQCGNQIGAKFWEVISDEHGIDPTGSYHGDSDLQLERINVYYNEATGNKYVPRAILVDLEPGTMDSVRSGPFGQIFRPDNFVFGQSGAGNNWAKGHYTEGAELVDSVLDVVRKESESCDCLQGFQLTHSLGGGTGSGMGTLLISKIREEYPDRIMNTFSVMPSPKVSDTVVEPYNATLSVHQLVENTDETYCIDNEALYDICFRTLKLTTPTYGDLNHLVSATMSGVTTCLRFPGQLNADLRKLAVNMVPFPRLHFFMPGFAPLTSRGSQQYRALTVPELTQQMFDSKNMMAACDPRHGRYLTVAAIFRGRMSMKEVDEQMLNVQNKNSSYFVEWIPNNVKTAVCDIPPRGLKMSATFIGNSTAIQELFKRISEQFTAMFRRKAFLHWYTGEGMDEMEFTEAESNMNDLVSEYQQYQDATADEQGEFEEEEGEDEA

For orientation: EC50 means the concentration needed to bring the measured effect to its halfway point. Read a high EC50 as weaker potency. For `CCOc1cc(-c2ccccc2)nc2ccccc12`, the EC50 in the experiment with KB is 6.7 µg/mL (≈ 26.9 µM); in the experiment on L1210 (1565), above 10 µg/mL; in the experiment on HCT-8, above 10 µg/mL; with P388, 6 µg/mL (≈ 24.1 µM); in the experiment on A549 it was above 10 µg/mL.
A word on the IC50: it is the concentration at which inhibition is half-maximal. A high value points to weaker potency. `COc1cc([C@@H]2c3cc4c(cc3[C@H](O)[C@H]3COC(=O)[C@H]23)OCO4)cc(OC)c1OC` [PODOFILOX]: the 50% inhibitory concentration (IC50) on Tubulin beta chain was 1.3 µM.
`COc1cc(-c2ccccc2)nc2ccccc12`: the EC50 with KB was above 10 µg/mL; in the experiment with L1210 (1565), above 10 µg/mL; in the experiment on HCT-8, above 10 µg/mL; in the experiment on P388 it was 4.5 µg/mL (≈ 19.1 µM); with A549, above 10 µg/mL.
In the case of `COc1ccc2c(O)cc(-c3ccccc3)nc2c1`, the EC50 with KB worked out at 0.53 µg/mL (≈ 2.11 µM); with L1210 (1565), 0.57 µg/mL (≈ 2.27 µM); with HCT-8, 4.86 µg/mL (≈ 19.3 µM); in the experiment with P388 it was 0.67 µg/mL (≈ 2.67 µM); in the experiment with RPMI-7951, 0.43 µg/mL (≈ 1.71 µM); with A549 it was 0.73 µg/mL (≈ 2.91 µM). Also, 4.8 µM corresponded to half-maximal inhibition against Tubulin beta chain (IC50).
With `COCOc1ccc(-c2cc(=O)c3ccccc3n2C)cc1`, the EC50 in the experiment on L1210 (1565) and in the experiment on P388 was above 10 µg/mL each time.
For the compound `Cn1c(-c2ccccc2)cc(=O)c2ccccc21`, the EC50 in the experiment on KB, in the experiment on L1210 (1565), in the experiment on HCT-8, in the experiment with P388, with RPMI-7951 and with A549 was above 10 µg/mL in each case. On Tubulin beta chain, the IC50 is above 40 µM.
Take `Oc1cc(-c2ccccc2)nc2ccccc12`: the EC50 with KB turned out to be 0.09 µg/mL (≈ 0.407 µM); with L1210 (1565) it was 0.06 µg/mL (≈ 0.271 µM); with HCT-8 it was 0.8 µg/mL (≈ 3.62 µM); in the experiment on P388, 0.08 µg/mL (≈ 0.362 µM); with RPMI-7951, 0.37 µg/mL (≈ 1.67 µM); in the experiment with A549, 0.5 µg/mL (≈ 2.26 µM). This compound also had an IC50 against Tubulin of 7.3 µM.
`Cn1c(-c2ccc(O)cc2)cc(=O)c2ccccc21`: the EC50 in the experiment with KB is above 10 µg/mL; in the experiment on L1210 (1565), above 10 µg/mL; in the experiment with HCT-8, 5.71 µg/mL (≈ 22.7 µM); in the experiment with P388, above 10 µg/mL; in the experiment on RPMI-7951, above 10 µg/mL; in the experiment with A549, above 10 µg/mL. On Tubulin, this compound had an IC50 above 40 µM.
With `Oc1cc(-c2ccccc2)nc2c(O)cccc12`, the EC50 with KB, in the experiment on L1210 (1565), in the experiment with HCT-8, in the experiment with P388, in the experiment on RPMI-7951 and in the experiment with A549 was above 10 µg/mL throughout.
`Cc1ccc2nc(-c3ccccc3)cc(O)c2c1`: the EC50 was found to be 0.55 µg/mL (≈ 2.34 µM) in the experiment on KB; 0.72 µg/mL (≈ 3.06 µM) with L1210 (1565); 0.9 µg/mL (≈ 3.83 µM) in the experiment with HCT-8; 0.49 µg/mL (≈ 2.08 µM) with P388; 0.53 µg/mL (≈ 2.25 µM) with RPMI-7951; 0.53 µg/mL (≈ 2.25 µM) in the experiment with A549.
For the compound `CC(C)COc1cc(-c2ccccc2)nc2ccccc12`, the EC50 in the experiment with KB was above 4 µg/mL; with L1210 (1565), above 10 µg/mL; in the experiment with HCT-8, above 10 µg/mL; in the experiment with P388 it was above 10 µg/mL; in the experiment with A549, above 10 µg/mL.
As to `Oc1cc(-c2ccccc2)nc2c(F)cccc12`, the EC50 in the experiment on KB is 0.53 µg/mL (≈ 2.22 µM); with L1210 (1565), 0.67 µg/mL (≈ 2.8 µM); in the experiment on HCT-8 it was 0.04 µg/mL (≈ 0.167 µM); in the experiment with P388 it was 0.78 µg/mL (≈ 3.26 µM); with RPMI-7951, 0.38 µg/mL (≈ 1.59 µM); in the experiment on A549, 0.61 µg/mL (≈ 2.55 µM). Also, half-maximal inhibition on Tubulin beta chain (IC50) was put at 11 µM.
Take `Oc1cc(-c2ccccc2)nc2ccc(F)cc12`: the EC50 in the experiment with KB is below 0.01 µg/mL; with L1210 (1565), below 0.01 µg/mL; in the experiment with HCT-8 it was 1.36 µg/mL (≈ 5.68 µM); in the experiment on P388 it was 0.08 µg/mL (≈ 0.334 µM); with RPMI-7951, 0.53 µg/mL (≈ 2.22 µM); in the experiment on A549, 0.38 µg/mL (≈ 1.59 µM). Further, half-maximal inhibition at Tubulin beta chain (IC50) was put at 3.3 µM.
For the compound `CS(=O)(=O)Oc1cc(-c2ccccc2)nc2ccccc12`, the EC50 was 2.8 µg/mL (≈ 9.35 µM) with KB; 6.04 µg/mL (≈ 20.2 µM) with L1210 (1565); 5.6 µg/mL (≈ 18.7 µM) in the experiment on HCT-8; above 10 µg/mL in the experiment with P388; 6.21 µg/mL (≈ 20.7 µM) in the experiment on A549.
Take `Oc1cc(-c2ccccc2)nc2cc(Cl)ccc12`: the EC50 in the experiment on KB was below 0.1 µg/mL; in the experiment with L1210 (1565), below 0.1 µg/mL; in the experiment with HCT-8 it was 0.45 µg/mL (≈ 1.76 µM); in the experiment on P388 it was below 0.1 µg/mL; with RPMI-7951, below 0.1 µg/mL; in the experiment on A549 it was 2.89 µg/mL (≈ 11.3 µM).
In the case of `c1ccc(COc2cc(-c3ccccc3)nc3ccccc23)cc1`, the EC50 with KB is 1.6 µg/mL (≈ 5.14 µM); in the experiment on L1210 (1565), above 10 µg/mL; in the experiment with HCT-8, above 10 µg/mL; with P388, above 10 µg/mL; in the experiment on A549, above 10 µg/mL.
`CC(C)Oc1cc(-c2ccccc2)nc2ccccc12`: the EC50 in the experiment with KB is 4.2 µg/mL (≈ 15.9 µM); in the experiment on L1210 (1565), above 10 µg/mL; in the experiment on HCT-8 it was above 10 µg/mL; with P388 it was above 10 µg/mL; with A549 it was above 10 µg/mL.
`CCCOc1cc(-c2ccccc2)nc2ccccc12`: the EC50 in the experiment with KB is 4.5 µg/mL (≈ 17.1 µM); in the experiment on L1210 (1565) it was above 10 µg/mL; in the experiment with HCT-8, above 10 µg/mL; with P388, 6.9 µg/mL (≈ 26.2 µM); with A549 it was above 10 µg/mL.
Regarding `COc1cccc2c(O)cc(-c3ccccc3)nc12`, the EC50 with KB was 5.05 µg/mL (≈ 20.1 µM); in the experiment with L1210 (1565) it was 7.68 µg/mL (≈ 30.6 µM); in the experiment on HCT-8 it was 0.55 µg/mL (≈ 2.19 µM); in the experiment with P388, above 10 µg/mL; in the experiment with RPMI-7951 it was above 10 µg/mL; in the experiment with A549, 6.77 µg/mL (≈ 26.9 µM). On Tubulin beta chain, the IC50 is above 40 µM.
On to `CCCCOc1cc(-c2ccccc2)nc2ccccc12`, for which the EC50 was 3.8 µg/mL (≈ 13.7 µM) in the experiment with KB; above 10 µg/mL in the experiment with L1210 (1565); above 10 µg/mL in the experiment with HCT-8; above 10 µg/mL in the experiment with P388; above 10 µg/mL in the experiment on A549.
Regarding `CN(C)CCOc1cc(-c2ccccc2)nc2ccccc12`, the EC50 in the experiment with KB was above 4 µg/mL; with L1210 (1565), above 10 µg/mL; with HCT-8, above 10 µg/mL; in the experiment on P388 it was above 10 µg/mL; in the experiment on A549, above 10 µg/mL.
As to `Oc1ccc2c(O)cc(-c3ccccc3)nc2c1`, the EC50 with KB is 0.55 µg/mL (≈ 2.32 µM); in the experiment with L1210 (1565) it was 0.45 µg/mL (≈ 1.9 µM); in the experiment on HCT-8 it was above 10 µg/mL; in the experiment with P388 it was 0.81 µg/mL (≈ 3.41 µM); in the experiment on RPMI-7951 it was 0.52 µg/mL (≈ 2.19 µM); with A549, 0.81 µg/mL (≈ 3.41 µM). For the same compound, at Tubulin beta chain, the IC50 was 3.4 µM.
In the case of `Oc1ccc2nc(-c3ccccc3)cc(O)c2c1`, the EC50 turned out to be 0.41 µg/mL (≈ 1.73 µM) in the experiment with KB; 0.83 µg/mL (≈ 3.5 µM) in the experiment on L1210 (1565); 7.75 µg/mL (≈ 32.7 µM) with HCT-8; 2.86 µg/mL (≈ 12.1 µM) with P388; 3.92 µg/mL (≈ 16.5 µM) in the experiment with RPMI-7951; 8.14 µg/mL (≈ 34.3 µM) with A549. For the same compound, on Tubulin beta chain, it took 16 µM to reach half-maximal inhibition (IC50).
